Test results reported in ChEMBL document CHEMBL1154858, “Synthesis, in vitro antibacterial and antifungal evaluations of new alpha-hydroxyphosphonate and new alpha-acetoxyphosphonate derivatives of tetrazolo [1, 5-a] quinoline” (2010).
In brackets after ≈: the same amount, converted by molar mass.

Key:
Assay type in all cases: functional
Aspergillus niger [1] = assay: Antifungal activity against Aspergillus niger NCIM 545 after 24 hrs by cup plate method; conditions: NCIM 545, 24 h
Summary of the method: (§1)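 Cup-plate MIC on Mueller Hinton agar plates containing the compound at 0 (control), 1, 2, 3, 5, 10, 15, 20, 30 and 40 (unit unclear), with compounds dissolved in DMF. Plates were read after 24 h and incubated further up to 72 h where needed. MIC is the lowest concentration giving no visible macroscopic growth.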

Bacillus subtilis [2] = assay: Antibacterial activity against Bacillus subtilis NCIM 2250 after 48 hrs by agar cup plate method
Summary of the method: (§2)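 Agar cup plate zone-of-inhibition assay on Mueller Hinton agar, with compounds dissolved in DMF and streptomycin in DMF as the reference. Plates were incubated at 37 ± 0.5 °C for 48 h. Inhibition was scored as the diameter of the growth-free zone around the cup.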

Escherichia coli [3] = assay: Antibacterial activity against Escherichia coli ATCC 25922 after 48 hrs by agar cup plate method; summary of the method: as §2
Bacillus subtilis [4] = assay: Antibacterial activity against Bacillus subtilis NCIM 2250 after 24 hrs by cup plate method; conditions: NCIM 2250, 24 h; summary of the method: as §1
Escherichia coli [5] = assay: Antibacterial activity against Escherichia coli ATCC 25922 after 24 hrs by cup plate method; conditions: ATCC 25922, 24 h; summary of the method: as §1
Candida albicans [6] = assay: Antifungal activity against Candida albicans MTCC 277 after 48 hrs by agar cup plate method
Summary of the method: (§3)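 Fungal zone-of-inhibition test in Czapek Dox medium by the agar cup method, with compounds dissolved in DMF and griseofulvin in DMF as the reference. Plates were incubated at 28 ± 0.5 °C for 48 h. Activity was taken as the diameter of the zone of inhibited growth around the cup.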

Aspergillus niger [7] = assay: Antifungal activity against Aspergillus niger NCIM 545 after 48 hrs by agar cup plate method; summary of the method: as §3
Candida albicans [8] = assay: Antifungal activity against Candida albicans MTCC 277 after 24 hrs by cup plate method; conditions: MTCC 277, 24 h; summary of the method: as §1

SMILES | MIC (Aspergillus niger [1]) [µg/mL] | diameter of the inhibition zone (DIZ) (Bacillus subtilis [2]) [mm] | diameter of the inhibition zone (DIZ) (Escherichia coli [3]) [mm] | MIC (Bacillus subtilis [4]) [µg/mL] | MIC (Escherichia coli [5]) [µg/mL] | diameter of the inhibition zone (DIZ) (Candida albicans [6]) [mm] | diameter of the inhibition zone (DIZ) (Aspergillus niger [7]) [mm] | MIC (Candida albicans [8]) [µg/mL]
CCOc1ccc2c(c1)cc(C(O)P(=O)(OCC)OCC)c1nnnn12 (configuration not stated) | 15 (≈ 39.4 µM) | 15.4 | 13.5 | 10 (≈ 26.3 µM) | 15 (≈ 39.4 µM) | 13.8 | 12.8 | 10 (≈ 26.3 µM)
CCOP(=O)(OCC)C(OC(C)=O)c1cc2ccc(C)cc2n2nnnc12 (configuration not stated) | 10 (≈ 25.5 µM) | 14.1 | 13.2 | 10 (≈ 25.5 µM) | 15 (≈ 38.2 µM) | 13.4 | 15.2 | 10 (≈ 25.5 µM)
CCOP(=O)(OCC)C(OC(C)=O)c1cc2cccc(OC)c2n2nnnc12 (configuration not stated) | 15 (≈ 36.7 µM) | 11.4 | 13.9 | 15 (≈ 36.7 µM) | 25 (≈ 61.2 µM) | 12.1 | 13.4 | 15 (≈ 36.7 µM)
CCOP(=O)(OCC)C(O)c1cc2cc(OC)ccc2n2nnnc12 (configuration not stated) | 15 (≈ 40.9 µM) | 12.4 | 13.3 | 10 (≈ 27.3 µM) | 15 (≈ 40.9 µM) | 14.1 | 12.2 | 10 (≈ 27.3 µM)
CCOP(=O)(OCC)C(O)c1cc2ccc(OC)cc2n2nnnc12 (configuration not stated) | 10 (≈ 27.3 µM) | 12 | 13.6 | 10 (≈ 27.3 µM) | 15 (≈ 40.9 µM) | 13.4 | 14.4 | 10 (≈ 27.3 µM)
CCOP(=O)(OCC)C(OC(C)=O)c1cc2cc(OC)ccc2n2nnnc12 (configuration not stated) | 10 (≈ 24.5 µM) | 13.2 | 12.4 | 10 (≈ 24.5 µM) | 10 (≈ 24.5 µM) | 13.4 | 14.2 | 10 (≈ 24.5 µM)
CCOP(=O)(OCC)C(OC(C)=O)c1cc2ccc(OC)cc2n2nnnc12 (configuration not stated) | 25 (≈ 61.2 µM) | 12.5 | 11.1 | 10 (≈ 24.5 µM) | 15 (≈ 36.7 µM) | 13.8 | 12.5 | 10 (≈ 24.5 µM)
CCOc1ccc2c(c1)cc(C(OC(C)=O)P(=O)(OCC)OCC)c1nnnn12 (configuration not stated) | 10 (≈ 23.7 µM) | 12.1 | 13.8 | 10 (≈ 23.7 µM) | 10 (≈ 23.7 µM) | 14.1 | 14.5 | 10 (≈ 23.7 µM)
CCOP(=O)(OCC)C(O)c1cc2cccc(OC)c2n2nnnc12 (configuration not stated) | 15 (≈ 40.9 µM) | 12.5 | 13.3 | 10 (≈ 27.3 µM) | 15 (≈ 40.9 µM) | 13.8 | 11.5 | 15 (≈ 40.9 µM)
CCOP(=O)(OCC)C(O)c1cc2cccc(C)c2n2nnnc12 (configuration not stated) | 15 (≈ 42.8 µM) | 12.3 | 13.7 | 10 (≈ 28.5 µM) | 25 (≈ 71.4 µM) | 13 | 13.1 | 10 (≈ 28.5 µM)
CCOP(=O)(OCC)C(O)c1cc2ccc(C)cc2n2nnnc12 (configuration not stated) | 15 (≈ 42.8 µM) | 13.6 | 12 | 10 (≈ 28.5 µM) | 15 (≈ 42.8 µM) | 13.8 | 13.2 | 10 (≈ 28.5 µM)
CCOP(=O)(OCC)C(OC(C)=O)c1cc2cc(C)ccc2n2nnnc12 (configuration not stated) | 10 (≈ 25.5 µM) | 12 | 11.4 | 10 (≈ 25.5 µM) | 15 (≈ 38.2 µM) | 13.1 | 14.1 | 10 (≈ 25.5 µM)
CCOP(=O)(OCC)C(OC(C)=O)c1cc2cccc(C)c2n2nnnc12 (configuration not stated) | 15 (≈ 38.2 µM) | 13.1 | 13.4 | 20 (≈ 51 µM) | 10 (≈ 25.5 µM) | 12.2 | 12.2 | 10 (≈ 25.5 µM)
CCOP(=O)(OCC)C(O)c1cc2ccccc2n2nnnc12 (configuration not stated) | 15 (≈ 44.6 µM) | 12 | 13.4 | 10 (≈ 29.7 µM) | 20 (≈ 59.5 µM) | 13.6 | 12.1 | 10 (≈ 29.7 µM)
CCOP(=O)(OCC)C(O)c1cc2cc(C)ccc2n2nnnc12 (configuration not stated) | 10 (≈ 28.5 µM) | 15.2 | 15 | 10 (≈ 28.5 µM) | 10 (≈ 28.5 µM) | 13.2 | 14.2 | 10 (≈ 28.5 µM)
CCOP(=O)(OCC)C(O)c1cc2cccc(CC)c2n2nnnc12 (configuration not stated) | 10 (≈ 27.4 µM) | 14.5 | 16.2 | 10 (≈ 27.4 µM) | 20 (≈ 54.9 µM) | 13.4 | 14.2 | 10 (≈ 27.4 µM)
CCOP(=O)(OCC)C(OC(C)=O)c1cc2cccc(CC)c2n2nnnc12 (configuration not stated) | 15 (≈ 36.9 µM) | 15.1 | 14.2 | 10 (≈ 24.6 µM) | 10 (≈ 24.6 µM) | 12.1 | 13.5 | 10 (≈ 24.6 µM)
CCOP(=O)(OCC)C(OC(C)=O)c1cc2ccccc2n2nnnc12 (configuration not stated) | 20 (≈ 52.9 µM) | 11.2 | 12.5 | 15 (≈ 39.6 µM) | 10 (≈ 26.4 µM) | 14.2 | 13.4 | 10 (≈ 26.4 µM)
COC1=CC(=O)C[C@@H](C)[C@]12Oc1c(Cl)c(OC)cc(OC)c1C2=O [GRISEOFULVIN] | 5 (≈ 14.2 µM) |  |  |  |  | 16.4 | 16.5 | 5 (≈ 14.2 µM)
CN[C@@H]1[C@H](O[C@H]2[C@H](O[C@H]3[C@H](O)[C@@H](O)[C@H](N=C(N)N)[C@@H](O)[C@@H]3N=C(N)N)O[C@@H](C)[C@]2(O)C=O)O[C@@H](CO)[C@H](O)[C@H]1O [STREPTOMYCIN] |  | 16.4 | 16.2 | 5 (≈ 8.6 µM) | 5 (≈ 8.6 µM) |  |  | 
